According to ChEMBL document CHEMBL2086286, “Synthesis, antitumor, cytotoxic and antioxidant evaluation of some new pyrazolotriazines attached to antipyrine moiety” (Eur J Med Chem, 2012):
Converted amounts (≈) assume the structure as drawn. “And” between values parts separate entries of the source, which are not always exact repeats. Equal entries are not always repeated. The source made the active and inactive calls. The rule behind the calls is not given here.

Key:
Nucleic Acid = experiment: Protective activity against bleomycin-iron complex-induced DNA damage at 0.1 mg/ml after 1 hr; assay type: nucleic-acid assay
Method in brief: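 Final reaction mixture: DNA 0.2 mg/mL, bleomycin 0.05 mg/mL, FeCl3 0.025 mM, MgCl2 5 mM, KH2PO4/KOH pH 7.0 30 mM, and test sample 0.1 mg/mL (in MeOH) or ascorbic acid 0.24 mM. Incubated 1 h at 37 °C, stopped with EDTA. DNA damage measured by adding 1% TBA and 25% HCl, heating 15 min at 80 °C, then reading absorbance.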

Vero = experiment: Cytotoxicity against African green monkey Vero cells after 96 hrs by MTT assay; assay type: cell-based; conditions: Chlorocebus sabaeus
HepG2 = experiment: Cytotoxicity against human HepG2 cells after 96 hrs by MTT assay; assay type: functional, cell-based; conditions: HepG2, 96 h
MCF7 = experiment: Cytotoxicity against human MCF7 cells after 96 hrs by MTT assay; assay type: functional, cell-based; conditions: MCF7, 96 h
[1] = Cytotoxicity against mouse EAC after 2 hrs by trypan blue staining based hemocytometer analysis; assay type: functional, Ehrlich; conditions: for IC50: ehrlich
Method in brief: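 Ehrlich ascites cells aspirated aseptically from the peritoneal cavity of a donor animal. Held in RPMI with 10% FBS at 37 °C, 5% CO2 for 2 h with compound at 25, 50 and 100 µg, final DMSO 0.1%. Dead cells counted by trypan blue staining on a hemocytometer; DMSO-only control viability exceeded 95%. 5-Fluorouracil as reference.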

[2] = Antioxidant activity assessed as ABTS free radical scavenging activity at 1 mg/mL by spectroscopic analysis; assay type: functional
Method in brief: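 ABTS radical cation generated by reacting ABTS with MnO2 (25 mg/mL) in phosphate buffer pH 7, then centrifuged and filtered. Absorbance read at 734 nm before and after adding test sample (1 mg/mL in MeOH/buffer 1:1). % inhibition = [A(control) − A(test)]/A(control) × 100. Ascorbic acid (2 mM) as positive control; solvent blank without ABTS.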

WI-38 = experiment: Cytotoxicity against human WI38 cells after 96 hrs by MTT assay; assay type: functional, cell-based; conditions: WI-38, 96 h

| SMILES | Activity (Nucleic Acid) | IC50 (Vero) [µg/mL] | IC50 (HepG2) [µg/mL] | IC50 (MCF7) [µg/mL] | ED25 [1] [µg] | ED100 [1] [µg] | IC50 [1] | inhibition [2] [%] | IC50 (WI-38) [µg/mL] | ED50 [1] [µg] |
| --- | --- | --- | --- | --- | --- | --- | --- | --- | --- | --- |
| CC(=N)/C(C#N)=N\Nc1c(C)n(C)n(-c2ccccc2)c1=O | Active | 10 (≈ 33.7 µM) | 8.3 (≈ 28 µM) | 15.1 (≈ 51 µM) | 0.46 | 97.2 | 100 µg | 80.9 | 13.8 (≈ 46.6 µM) | – |
| CC(=O)c1nnc2c(/N=N/c3c(C)n(C)n(-c4ccccc4)c3=O)c(C)nn2c1C | – | 33.1 (≈ 81.8 µM) | 39.3 (≈ 97.2 µM) | 30.6 (≈ 75.7 µM) | 11.01 | 73.9 | 96.7 µg and 55.5 µg | 27.5 | 40.3 (≈ 99.6 µM) | – |
| CC(=O)C(=NNc1n[nH]c(C)c1/N=N/c1c(C)n(C)n(-c2ccccc2)c1=O)C(C)=O | – | 199 (≈ 472 µM) | 174 (≈ 412 µM) | 214 (≈ 507 µM) | 15.59 | 70 | 95 µg and 54.1 µg | 25.8 | 189 (≈ 446 µM) | – |
| Cc1nn2c3c(nnc2c1/N=N/c1c(C)n(C)n(-c2ccccc2)c1=O)C(=O)CCC3 | Active | 61.1 (≈ 147 µM) | 55.3 (≈ 133 µM) | 68.2 (≈ 164 µM) | 0.67 | 91.4 | 99 µg and 80.2 µg | 52.5 | 53 (≈ 127 µM) | – |
| Cc1nn2c(nnc3c(C)n[nH]c32)c1/N=N/c1c(C)n(C)n(-c2ccccc2)c1=O | – | 276 (≈ 687 µM) | 210 (≈ 521 µM) | 411 (≈ 1020 µM) | 34.69 | 61 | 92.1 µg and 43 µg | 16.1 | 311 (≈ 772 µM) | – |
| CC(=N)c1nnc2c(/N=N/c3c(C)n(C)n(-c4ccccc4)c3=O)c(C)nn2c1N | – | 164 (≈ 406 µM) | 139 (≈ 343 µM) | 152 (≈ 375 µM) | 14.38 | 70.1 | 95.5 µg and 55 µg | 24.4 | 175 (≈ 433 µM) | – |
| CCOC(=O)c1nnc2c(/N=N/c3c(C)n(C)n(-c4ccccc4)c3=O)c(C)nn2c1N | – | 284 (≈ 653 µM) | 268 (≈ 616 µM) | 420 (≈ 965 µM) | 28.02 | 65.3 | 94 µg and 47 µg | 17.6 | 367 (≈ 843 µM) | – |
| Cc1[nH]nc(NN=C(C#N)C#N)c1/N=N/c1c(C)n(C)n(-c2ccccc2)c1=O | – | 209 (≈ 537 µM) | 183 (≈ 470 µM) | 221 (≈ 570 µM) | 27.85 | 64 | 94.3 µg | 17.2 | 197 (≈ 508 µM) | – |
| Cc1[nH]nc(N)c1/N=N/c1c(C)n(C)n(-c2ccccc2)c1=O | – | 80.3 (≈ 258 µM) | 79.1 (≈ 254 µM) | 84.7 (≈ 272 µM) | 1.71 | 79.3 | 97 µg and 58 µg | 28.4 | 73.1 (≈ 235 µM) | – |
| Cc1[nH]nc(NN=C2C(=O)CCCC2=O)c1/N=N/c1c(C)n(C)n(-c2ccccc2)c1=O | Active | 24.8 (≈ 57.1 µM) | 16.2 (≈ 37.3 µM) | 29.9 (≈ 68.8 µM) | 0.88 | 80 | 98.8 µg and 63.3 µg | 40 | 19.8 (≈ 45.6 µM) | – |
| CC1=NNC(=O)/C1=N/Nc1n[nH]c(C)c1/N=N/c1c(C)n(C)n(-c2ccccc2)c1=O | – | 214 (≈ 508 µM) | 202 (≈ 480 µM) | 393 (≈ 935 µM) | 26.63 | 63.3 | 93 µg and 45.5 µg | 16.1 | 300 (≈ 713 µM) | – |
| Cc1[nH]nc(N/N=C(\SC#N)C(=O)c2ccccc2)c1/N=N/c1c(C)n(C)n(-c2ccccc2)c1=O | Active | 96.8 (≈ 194 µM) | 95.3 (≈ 191 µM) | 101 (≈ 202 µM) | 26.92 | 65.2 | 94.3 µg and 48.1 µg | 17.6 | 92.8 (≈ 186 µM) | – |
| O=C1O[C@H]([C@@H](O)CO)C(O)=C1O | – | – | – | – | – | – | – | 92.3 | – | – |
| O=c1[nH]cc(F)c(=O)[nH]1 [FLUOROURACIL] | – | 6.4 (≈ 49.2 µM) | 9.1 (≈ 70 µM) | 2.5 (≈ 19.2 µM) | 32.26 | 68 | 97.3 µg | – | 4 (≈ 30.8 µM) | 38.6 |
| CC(=N)/C(C#N)=N\Nc1n[nH]c(C)c1/N=N/c1c(C)n(C)n(-c2ccccc2)c1=O | – | 735 (≈ 1820 µM) | 70.8 (≈ 175 µM) | 69 (≈ 171 µM) | 1.3 | 80 | 97.5 µg and 60.1 µg | 28.6 | 70.2 (≈ 174 µM) | – |
| CCOC(=O)/C(C#N)=N/Nc1n[nH]c(C)c1/N=N/c1c(C)n(C)n(-c2ccccc2)c1=O | – | 179 (≈ 412 µM) | 153 (≈ 352 µM) | 150 (≈ 344 µM) | 22.53 | 68.7 | 94.9 µg and 49.8 µg | 21.6 | 169 (≈ 389 µM) | – |
| Cc1nn2c(nnc3c(N)c(C#N)c(N)nc32)c1/N=N/c1c(C)n(C)n(-c2ccccc2)c1=O | – | 220 (≈ 485 µM) | 203 (≈ 448 µM) | 419 (≈ 922 µM) | 62.53 | 40.6 | – | 8.28 | 303 (≈ 667 µM) | – |
| Cc1[nH]nc(N/N=C(\C#N)c2nc3ccccc3s2)c1/N=N/c1c(C)n(C)n(-c2ccccc2)c1=O | – | 181 (≈ 364 µM) | 179 (≈ 360 µM) | 164 (≈ 330 µM) | 11.17 | 70.8 | 95 µg and 56.4 µg | 19.3 | 169 (≈ 341 µM) | – |
| Cc1[nH]nc(N/N=C(/C#N)C(N)=C(C#N)C#N)c1/N=N/c1c(C)n(C)n(-c2ccccc2)c1=O | – | 212 (≈ 467 µM) | 148 (≈ 325 µM) | 192 (≈ 422 µM) | 64.48 | 38 | – | 9.86 | 176 (≈ 387 µM) | – |
| Cc1[nH]nc(-n2nc(C(=O)c3ccccc3)sc2=N)c1/N=N/c1c(C)n(C)n(-c2ccccc2)c1=O | – | 210 (≈ 421 µM) | 186 (≈ 373 µM) | 210 (≈ 420 µM) | 39.36 | 60.5 | 90.7 µg | 15.7 | 171 (≈ 343 µM) | – |
| Cc1nn2c(N)c(C#N)nnc2c1/N=N/c1c(C)n(C)n(-c2ccccc2)c1=O | – | 301 (≈ 775 µM) | 254 (≈ 654 µM) | 452 (≈ 1160 µM) | 34.26 | 62 | 91.9 µg and 42.8 µg | 15.9 | 377 (≈ 971 µM) | – |
| Cc1nn2c(N)c(-c3nc4ccccc4s3)nnc2c1/N=N/c1c(C)n(C)n(-c2ccccc2)c1=O | – | 244 (≈ 491 µM) | 225 (≈ 454 µM) | 186 (≈ 374 µM) | 26.63 | 64 | 93.8 µg and 49 µg | 17.2 | 199 (≈ 400 µM) | – |
